Test results as given in ChEMBL document CHEMBL1142628, “Antineoplastic agents 430. Isolation and structure of cribrostatins 3, 4, and 5 from the republic of maldives cribrochalina species” (2000).
Converted amounts (≈) assume the structure as drawn. The source made the active and inactive calls. The rule behind the calls is not given here.

Assays:
Neisseria gonorrhoeae [1] = assay: Antibacterial activity against Neisseria gonorrhoeae ATCC 49226 by disk diffusion method; assay type: functional
Candida albicans [2] = assay: Antifungal activity against Candida albicans ATCC 90028 at 100 ug/disk by disk diffusion method; assay type: functional, organism-based
Enterococcus faecalis = assay: Antibacterial activity against Enterococcus faecalis ATCC 29212 at 100 ug/disk by disk diffusion method; assay type: functional, organism-based
Enterobacter cloacae = assay: Antibacterial activity against Enterobacter cloacae ATCC 13047 at 100 ug/disk by disk diffusion method; assay type: functional, organism-based
Micrococcus luteus [3] = assay: Antibacterial activity against Micrococcus luteus Presque Isle 456 at 100 ug/disk by disk diffusion method; assay type: functional, organism-based
Staphylococcus aureus [4] = assay: Antibacterial activity against Staphylococcus aureus ATCC 29213 at 100 ug/disk by disk diffusion method; assay type: functional, organism-based
Escherichia coli = assay: Antibacterial activity against Escherichia coli ATCC 25922 at 100 ug/disk by disk diffusion method; assay type: functional, organism-based
[5] = tested on: Stenotrophomonas maltophilia; assay: Antibacterial activity against Stenotrophomonas maltophilia ATCC 13637 at 100 ug/disk by disk diffusion method; assay type: functional, organism-based
Bacillus subtilis [6] = assay: Antibacterial activity against Bacillus subtilis Presque Isle 620 at 100 ug/disk by disk diffusion method; assay type: functional, organism-based
Cryptococcus neoformans [7] = assay: Antifungal activity against Cryptococcus neoformans ATCC 90112 at 100 ug/disk by disk diffusion method; assay type: functional, organism-based
Streptococcus pneumoniae [8] = assay: Antibacterial activity against Streptococcus pneumoniae ATCC 6303 at 100 ug/disk by disk diffusion method; assay type: functional, organism-based
[9] = tested on: Streptococcus sp. 'group A'; assay: Antibacterial activity against group A Streptococcus isolate at 100 ug/disk by disk diffusion method; assay type: functional, organism-based
Streptococcus pneumoniae [10] = assay: Antibacterial activity against invasive Streptococcus pneumoniae isolate by disk diffusion method; assay type: functional
Staphylococcus aureus [11] = assay: Antibacterial activity against Staphylococcus aureus ATCC 29213 by disk diffusion method; assay type: functional
Cryptococcus neoformans [12] = assay: Antifungal activity against Cryptococcus neoformans ATCC 90112 by disk diffusion method; assay type: functional
Streptococcus pneumoniae [13] = assay: Antibacterial activity against penicillin-resistant Streptococcus pneumoniae isolate by disk diffusion method; assay type: functional
Bacillus subtilis [14] = assay: Antibacterial activity against Bacillus subtilis Presque Isle 620 by disk diffusion method; assay type: functional
Micrococcus luteus [15] = assay: Antibacterial activity against Micrococcus luteus Presque Isle 456 by disk diffusion method; assay type: functional
Streptococcus pneumoniae [16] = assay: Antibacterial activity against Streptococcus pneumoniae ATCC 6303 by disk diffusion method; assay type: functional
Candida albicans [17] = assay: Antifungal activity against Candida albicans ATCC 90028 by disk diffusion method; assay type: functional
MCF7 [18] = assay: Growth inhibition of human MCF7 cells; assay type: functional
In short: (§1)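 NCI 60-cell-line screen run by the standard NCI protocol. Each test agent ran in quadruplicate, with a top concentration of 10^-5 M and five log-spaced dilutions. GI50 values were averaged and reported as negative log GI50.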

MOLT-4 = assay: Growth inhibition of human MOLT4 cells; assay type: functional; in short: as §1
NCI-H522 = assay: Growth inhibition of human NCI-H522 cells; assay type: functional; in short: as §1
Hs-578T = assay: Growth inhibition of human HS578T cells; assay type: functional; in short: as §1
NCI-H460 [19] = assay: (§2) Growth inhibition of human NCI-H460 cells; assay type: functional; in short: as §1
HOP-92 = assay: Growth inhibition of human HOP92 cells; assay type: functional; in short: as §1
LOX IMVI = assay: Growth inhibition of human LOX IMVI cells; assay type: functional; in short: as §1
SN12C = assay: Growth inhibition of human SN12C cells; assay type: functional
In short: (§3)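 NCI human tumor cell line panel screen run to the standard NCI protocol. Each compound tested in quadruplicate with a top concentration of 10^-5 M and five log-spaced dilutions. GI50 values were averaged across replicates and reported as negative log GI50.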

K562 = assay: Growth inhibition of human K562 cells; assay type: functional; in short: as §1
UACC-62 = assay: Growth inhibition of human UACC62 cells; assay type: functional; in short: as §3
RPMI-8226 = assay: Growth inhibition of human RPMI8226 cells; assay type: functional; in short: as §1
Neisseria gonorrhoeae [20] = assay: Antibacterial activity against penicillin-resistant Neisseria gonorrhoeae isolate by disk diffusion method; assay type: functional
HOP-62 = assay: Growth inhibition of human HOP62 cells; assay type: functional; in short: as §1
ACHN = assay: Growth inhibition of human ACHN cells; assay type: functional; in short: as §1
CCRF-CEM = assay: Growth inhibition of human CCRF-CEM cells; assay type: functional; in short: as §1
MDA-N = assay: Growth inhibition of human MDA-N cells; assay type: functional; in short: as §1
SW-620 = assay: Growth inhibition of human SW620 cells; assay type: functional; in short: as §3
KM12 = assay: Growth inhibition of human KM12 cells; assay type: functional; in short: as §1
MCF7 [21] = assay: Growth inhibition of human adriamycin-resistant MCF7 cells; assay type: functional; in short: as §3
MDA-MB-435 = assay: Growth inhibition of human MDA-MB-435 cells; assay type: functional; in short: as §1
OVCAR-3 = assay: Growth inhibition of human OVCAR-3 cells; assay type: functional; in short: as §1
SF-268 = assay: Growth inhibition of human SF268 cells; assay type: functional; in short: as §3
SF-539 = assay: Growth inhibition of human SF539 cells; assay type: functional; in short: as §3
MDA-MB-231 = assay: Growth inhibition of human MDA-MB-231/ATCC cells; assay type: functional; in short: as §1
COLO 205 = assay: Growth inhibition of human COLO205 cells; assay type: functional; in short: as §1
SNB-75 = assay: Growth inhibition of human SNB75 cells; assay type: functional; in short: as §3
DU-145 = assay: Growth inhibition of human DU145 cells; assay type: functional; in short: as §1
T47D = assay: Growth inhibition of human T47D cells; assay type: functional; in short: as §3
Malme-3M = assay: Growth inhibition of human MALME-3M cells; assay type: functional; in short: as §1
U-251 = assay: Growth inhibition of human U251 cells; assay type: functional; in short: as §3
KM-20L2 = assay: Growth inhibition of human KM20L2 cells; assay type: functional
NCI-H226 = assay: Growth inhibition of human NCI-H226 cells; assay type: functional; in short: as §1
[22] = Growth inhibition of human HL60(TB) cells; assay type: functional, HL-60(TB); details: HL-60
In short: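 NCI human tumour cell-line panel screen run by the standard NCI protocol. Each compound was tested in quadruplicate, with an upper concentration limit of 10^-5 M and five log-spaced dilutions. GI50 values were averaged and reported as negative log GI50.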

RXF 393 = assay: Growth inhibition of human RXF393 cells; assay type: functional; in short: as §3
NCI-H460 [23] = assay: as §2; assay type: functional; in short: as §1; remark: listed apart in the source
BXPC-3 = assay: Growth inhibition of human BXPC3 cells; assay type: functional
PC-3 = assay: Growth inhibition of human PC3 cells; assay type: functional; in short: as §1
786-0 = assay: Growth inhibition of human 786-0 cells; assay type: functional; in short: as §1
SR = assay: Growth inhibition of human SR cells; assay type: functional; in short: as §3
P388 = assay: Growth inhibition of mouse P388 cells; assay type: functional; details: for EC50: read-out: ED50 (the source's name)
SK-MEL-5 = assay: Growth inhibition of human SK-MEL-5 cells; assay type: functional; in short: as §3
SF-295 [24] = assay: (§4) Growth inhibition of human SF295 cells; assay type: functional; in short: as §3
OVCAR-4 = assay: Growth inhibition of human OVCAR4 cells; assay type: functional; in short: as §1
SF-295 [25] = assay: as §4; assay type: functional; in short: as §3; remark: listed apart in the source
OVCAR-8 = assay: Growth inhibition of human OVCAR8 cells; assay type: functional; in short: as §1
A549 = assay: Growth inhibition of human A549/ATCC cells; assay type: functional; in short: as §1

SMILES: CC1=C(N)C(=O)c2c(ccnc2C)C1=O [CRIBROSTATIN 1]
- MIC (Neisseria gonorrhoeae [1]): 0.39 µg/disc
- Activity (Candida albicans [2]): inactive
- Activity (Enterococcus faecalis): inactive
- Activity (Enterobacter cloacae): inactive
- Activity (Micrococcus luteus [3]): inactive
- Activity (Staphylococcus aureus [4]): inactive
- Activity (Escherichia coli): inactive
- Activity [5]: inactive
- Activity (Bacillus subtilis [6]): inactive
- Activity (Cryptococcus neoformans [7]): inactive
- Activity (Streptococcus pneumoniae [8]): inactive

SMILES: CCOC1=C(C)C(=O)c2cc(=O)n(C)cc2C1=O [CRIBROSTATIN 2]
- MIC (Neisseria gonorrhoeae [1]): 0.39 µg/disc
- Activity [9]: inactive
- MIC (Streptococcus pneumoniae [10]): 50 µg/disc
- Activity (Enterococcus faecalis): inactive
- Activity (Enterobacter cloacae): inactive
- MIC (Staphylococcus aureus [11]): 12.5 µg/disc
- MIC (Cryptococcus neoformans [12]): 12.5 µg/disc
- MIC (Streptococcus pneumoniae [13]): 25 µg/disc
- MIC (Bacillus subtilis [14]): 25 µg/disc
- Activity (Escherichia coli): inactive
- MIC (Micrococcus luteus [15]): 50 µg/disc
- MIC (Streptococcus pneumoniae [16]): 12.5 µg/disc
- Activity [5]: inactive
- MIC (Candida albicans [17]): 3.12 µg/disc

SMILES: C/C=C(/C)C(=O)OCc1nccc2c1C(=O)C(N)=C(C)C2=O [CRIBROSTATIN 3]
- GI50 (MCF7 [18]): 4.68 µM
- MIC (Neisseria gonorrhoeae [1]): 0.0975 µg/disc
- Activity (Candida albicans [2]): inactive
- GI50 (MOLT-4): 4.9 µM
- GI50 (NCI-H522): 3.89 µM
- GI50 (Hs-578T): 6.31 µM
- GI50 (NCI-H460 [19]): > 1 µg/mL
- GI50 (HOP-92): 9.55 µM
- GI50 (LOX IMVI): 4.07 µM
- GI50 (SN12C): 6.17 µM
- GI50 (K562): 7.41 µM
- GI50 (UACC-62): 2.51 µM
- GI50 (RPMI-8226): 8.51 µM
- Activity (Enterococcus faecalis): inactive
- Activity (Enterobacter cloacae): inactive
- MIC (Neisseria gonorrhoeae [20]): 0.39 µg/disc
- Activity (Micrococcus luteus [3]): inactive
- GI50 (HOP-62): 5.37 µM
- GI50 (ACHN): 9.55 µM
- GI50 (CCRF-CEM): 4.27 µM
- GI50 (MDA-N): 1.91 µM
- GI50 (SW-620): 3.63 µM
- GI50 (KM12): 4.9 µM
- Activity (Staphylococcus aureus [4]): inactive
- GI50 (MCF7 [21]): 4.57 µM
- GI50 (MDA-MB-435): 1.82 µM
- Activity (Escherichia coli): inactive
- GI50 (OVCAR-3): 0.77 µg/mL (≈ 2.56 µM)
- GI50 (SF-268): 6.31 µM
- GI50 (SF-539): 4.79 µM
- GI50 (MDA-MB-231): 8.71 µM
- GI50 (COLO 205): 5.89 µM
- GI50 (SNB-75): 4.79 µM
- GI50 (DU-145): > 1 µg/mL
- GI50 (T47D): 6.46 µM
- GI50 (Malme-3M): 0.617 µM
- GI50 (U-251): 3.24 µM
- GI50 (KM-20L2): > 1 µg/mL
- Activity [5]: inactive
- GI50 (NCI-H226): 7.08 µM
- GI50 [22]: 3.09 µM
- GI50 (RXF 393): 4.9 µM
- GI50 (NCI-H460 [23]): 3.02 µM
- Activity (Bacillus subtilis [6]): inactive
- GI50 (BXPC-3): > 1 µg/mL
- Activity (Cryptococcus neoformans [7]): inactive
- GI50 (PC-3): 2 µM
- GI50 (786-0): 5.89 µM
- Activity (Streptococcus pneumoniae [8]): inactive
- GI50 (SR): 3.39 µM
- GI50 (P388): 2.49 µg/mL (≈ 8.29 µM)
- EC50 (P388): 2.5 µg/mL (≈ 8.32 µM)
- GI50 (SK-MEL-5): 1.1 µM
- GI50 (SF-295 [24]): > 1 µg/mL
- GI50 (OVCAR-4): 5.25 µM
- GI50 (SF-295 [25]): 3.63 µM
- GI50 (OVCAR-8): 8.71 µM
- GI50 (A549): 3.47 µM

SMILES: C/C=C(/C)C(=O)OCc1nccc2c1C(=O)C(NC)=C(C)C2=O [CRIBROSTATIN 4]
- MIC (Neisseria gonorrhoeae [1]): 6.25 µg/disc
- Activity (Candida albicans [2]): inactive
- GI50 (NCI-H460 [19]): 0.22 µg/mL (≈ 0.7 µM)
- Activity (Enterococcus faecalis): inactive
- Activity (Staphylococcus aureus [4]): inactive
- Activity (Escherichia coli): inactive
- GI50 (OVCAR-3): 0.18 µg/mL (≈ 0.573 µM)
- GI50 (DU-145): 0.3 µg/mL (≈ 0.954 µM)
- MIC (Micrococcus luteus [15]): 50 µg/disc
- GI50 (KM-20L2): 0.14 µg/mL (≈ 0.445 µM)
- Activity [5]: inactive
- Activity (Bacillus subtilis [6]): inactive
- GI50 (BXPC-3): 0.29 µg/mL (≈ 0.923 µM)
- Activity (Cryptococcus neoformans [7]): inactive
- Activity (Streptococcus pneumoniae [8]): inactive
- GI50 (P388): 0.045 µg/mL (≈ 0.143 µM)
- EC50 (P388): 0.045 µg/mL (≈ 0.143 µM)
- GI50 (SF-295 [24]): 0.36 µg/mL (≈ 1.15 µM)
